Test results as given in ChEMBL document CHEMBL4680156, “Discovery of novel pyrido-pyrrolidine hybrid compounds as alpha-glucosidase inhibitors and alternative agent for control of type 1 diabetes” (Eur J Med Chem, 2020).
Active and inactive are the calls of the source. No cut-off for these calls is given here.

How the values were obtained:
Saccharomyces cerevisiae = experiment: Inhibition of Saccharomyces cerevisiae alpha-glucosidase at 1 mM using PNPG as substrate incubated for 10 mins by spectrophotometric method
[1] = target: T1, Tissue alpha-L-fucosidase (Bos taurus) (UniProt Q2KIM0); experiment: Inhibition of bovine kidney alpha-fucosidase at 1 mM using […] as substrate incubated for 10 mins by spectrophotometric method
T1 sequence (whole entry): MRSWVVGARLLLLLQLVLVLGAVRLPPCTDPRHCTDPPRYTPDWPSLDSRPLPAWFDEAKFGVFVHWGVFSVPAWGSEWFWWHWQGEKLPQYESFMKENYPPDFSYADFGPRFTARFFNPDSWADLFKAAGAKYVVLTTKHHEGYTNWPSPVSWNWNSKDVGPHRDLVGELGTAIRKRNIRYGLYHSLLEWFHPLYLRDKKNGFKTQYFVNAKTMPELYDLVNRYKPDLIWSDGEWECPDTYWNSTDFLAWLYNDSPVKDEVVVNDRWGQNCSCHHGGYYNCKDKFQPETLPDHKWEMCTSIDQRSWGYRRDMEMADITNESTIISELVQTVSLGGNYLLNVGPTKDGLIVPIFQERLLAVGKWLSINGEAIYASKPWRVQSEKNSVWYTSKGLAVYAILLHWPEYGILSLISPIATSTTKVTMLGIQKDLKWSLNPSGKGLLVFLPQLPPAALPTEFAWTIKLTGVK

[2] = target: T2, Alpha-mannosidase (Canavalia ensiformis) (UniProt C0HJB3); experiment: Inhibition of jack bean alpha-mannosidase at 1 mM using […] as substrate incubated for 10 mins by spectrophotometric method
T2 sequence (whole entry): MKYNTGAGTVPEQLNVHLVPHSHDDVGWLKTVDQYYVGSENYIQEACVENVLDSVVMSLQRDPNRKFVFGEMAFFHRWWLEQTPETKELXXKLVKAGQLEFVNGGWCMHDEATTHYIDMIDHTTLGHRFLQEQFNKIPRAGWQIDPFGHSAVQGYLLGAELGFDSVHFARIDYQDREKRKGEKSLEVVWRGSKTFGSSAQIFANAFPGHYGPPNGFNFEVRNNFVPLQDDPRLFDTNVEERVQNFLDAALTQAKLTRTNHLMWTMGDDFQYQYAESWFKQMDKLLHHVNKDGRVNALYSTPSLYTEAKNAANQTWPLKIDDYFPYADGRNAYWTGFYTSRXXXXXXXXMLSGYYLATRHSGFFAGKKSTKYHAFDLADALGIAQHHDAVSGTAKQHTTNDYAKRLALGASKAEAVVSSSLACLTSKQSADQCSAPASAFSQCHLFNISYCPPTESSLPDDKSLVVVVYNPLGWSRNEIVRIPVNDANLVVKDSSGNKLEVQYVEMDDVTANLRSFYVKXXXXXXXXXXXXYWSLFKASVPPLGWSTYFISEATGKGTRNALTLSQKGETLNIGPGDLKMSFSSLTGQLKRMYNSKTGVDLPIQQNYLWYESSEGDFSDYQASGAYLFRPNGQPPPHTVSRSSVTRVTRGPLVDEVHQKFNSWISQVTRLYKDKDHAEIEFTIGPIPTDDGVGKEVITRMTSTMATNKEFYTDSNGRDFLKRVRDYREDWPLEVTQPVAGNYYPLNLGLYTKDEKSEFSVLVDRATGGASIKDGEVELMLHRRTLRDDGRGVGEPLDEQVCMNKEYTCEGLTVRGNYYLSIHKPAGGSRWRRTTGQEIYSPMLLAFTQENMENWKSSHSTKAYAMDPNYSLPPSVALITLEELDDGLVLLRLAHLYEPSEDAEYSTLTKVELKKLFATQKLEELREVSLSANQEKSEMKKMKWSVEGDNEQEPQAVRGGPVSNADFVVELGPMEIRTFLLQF

[3] = Inhibition of Saccharomyces cerevisiae alpha-glucosidase using PNPG as substrate incubated for 10 mins by spectrophotometric method
[4] = target: T3, Tissue alpha-L-fucosidase (Bos taurus, UniProt Q2KIM0); experiment: Inhibition of bovine kidney alpha-fucosidase using […] as substrate incubated for 10 mins by spectrophotometric method
T3 sequence (Q2KIM0 whole entry): T1 sequence (whole entry)

Alpha-mannosidase = target: T4, Alpha-mannosidase (Canavalia ensiformis, UniProt C0HJB3); experiment: Inhibition of jack bean alpha-mannosidase using […] as substrate incubated for 10 mins by spectrophotometric method
T4 sequence (C0HJB3 whole entry): T2 sequence (whole entry)

Maltase-glucoamylase = Maltase-glucoamylase (Homo sapiens, UniProt O43451); experiment: Inhibition of alpha-glucosidase (unknown origin) using sucrose as substrate incubated for 30 mins
[5] = Inhibition of Saccharomyces cerevisiae alpha-glucosidase using maltose as substrate preincubated for 5 mins followed by substrate addition and measured after 15 mins by LC-TQ-MS/MS analysis
[6] = Inhibition of Saccharomyces cerevisiae alpha-glucosidase assessed as reduction in p-nitrophenol release using p-nitrophenyl glycoside as substrate by spectrophotometric analysis
[7] = Inhibition of Wistar rat intestinal maltase assessed as reduction in released D-glucose level using maltose as substrate by colorimetric assay; type: tissue-based, Intestine
[8] = Inhibition of fungi maltase
Summary of the method: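 Yeast α-glucosidase, 0.1 IU per well, was added to 2 mM 4-nitrophenyl α-D-glucopyranoside in 10 mM potassium phosphate pH 7.2, with compound from DMSO at 2–10 μM. Plates ran 10 min at 37 °C and were read at 430 nm. Inhibition was calculated against a buffer control, and IC50 came from three independent assays run in triplicate.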

[9] = Inhibition of rice alpha-glucosidase; design: species or system Oryza sativa
Rattus norvegicus [10] = experiment: Antidiabetic activity against STZ-induced type 1 diabetic Sprague-Dawley rat model assessed as decrease in fasting blood glucose level at 60 mg/kg, po administered once daily for 28 days; type: functional, organism-based; conditions: time 28.0 day
Summary of the method: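 Male Sprague-Dawley rats (250–320 g, 8–10 weeks) were given STZ 70 mg/kg ip once in 0.1 mmol/L citrate buffer, pH 4.5. Rats with random glucose >125 mg/dl at 4 days were counted diabetic. Dosing was 60 mg/kg in 0.5% saline by gavage once daily for 4 weeks, n=6 per group. After a 6 h fast, tail blood glucose was read by glucometer. Data are mean ± SD; 2-way ANOVA.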

[11] = Toxicity in STZ-treated diabetic Sprague-Dawley rat model assessed as decrease in body weight at 60 mg/kg, po administered once daily for 28 days; type: organism-based; conditions: in vivo, 672 h, time 28 day
Summary of the method: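 Male Sprague-Dawley rats (250–320 g, 8–10 weeks) were made diabetic with a single STZ dose (70 mg/kg ip in 0.1 mmol/L citrate buffer, pH 4.5). Random glucose above 125 mg/dl defined diabetes. Dosing was 60 mg/kg in 0.5% saline by gastric gavage once daily for 4 weeks, n=6 per group, with vehicle controls. Body weight was recorded before and after treatment; mean ± SD, 2-way ANOVA.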

Rattus norvegicus [12] = experiment: Decrease in post prandial glucose level in type 1 diabetic Sprague-Dawley rat model at 60 mg/kg, po administered once daily for 28 days; conditions: time 28.0 day
[13] = Inhibition of Saccharomyces cerevisiae alpha-glucosidase assessed as reduction in p-nitrophenol liberation using PNPG as substrate preincubated with substrate for 5 mins followed by incubation with enzyme for 5 mins

Sequence of Maltase-glucoamylase (O43451 whole entry): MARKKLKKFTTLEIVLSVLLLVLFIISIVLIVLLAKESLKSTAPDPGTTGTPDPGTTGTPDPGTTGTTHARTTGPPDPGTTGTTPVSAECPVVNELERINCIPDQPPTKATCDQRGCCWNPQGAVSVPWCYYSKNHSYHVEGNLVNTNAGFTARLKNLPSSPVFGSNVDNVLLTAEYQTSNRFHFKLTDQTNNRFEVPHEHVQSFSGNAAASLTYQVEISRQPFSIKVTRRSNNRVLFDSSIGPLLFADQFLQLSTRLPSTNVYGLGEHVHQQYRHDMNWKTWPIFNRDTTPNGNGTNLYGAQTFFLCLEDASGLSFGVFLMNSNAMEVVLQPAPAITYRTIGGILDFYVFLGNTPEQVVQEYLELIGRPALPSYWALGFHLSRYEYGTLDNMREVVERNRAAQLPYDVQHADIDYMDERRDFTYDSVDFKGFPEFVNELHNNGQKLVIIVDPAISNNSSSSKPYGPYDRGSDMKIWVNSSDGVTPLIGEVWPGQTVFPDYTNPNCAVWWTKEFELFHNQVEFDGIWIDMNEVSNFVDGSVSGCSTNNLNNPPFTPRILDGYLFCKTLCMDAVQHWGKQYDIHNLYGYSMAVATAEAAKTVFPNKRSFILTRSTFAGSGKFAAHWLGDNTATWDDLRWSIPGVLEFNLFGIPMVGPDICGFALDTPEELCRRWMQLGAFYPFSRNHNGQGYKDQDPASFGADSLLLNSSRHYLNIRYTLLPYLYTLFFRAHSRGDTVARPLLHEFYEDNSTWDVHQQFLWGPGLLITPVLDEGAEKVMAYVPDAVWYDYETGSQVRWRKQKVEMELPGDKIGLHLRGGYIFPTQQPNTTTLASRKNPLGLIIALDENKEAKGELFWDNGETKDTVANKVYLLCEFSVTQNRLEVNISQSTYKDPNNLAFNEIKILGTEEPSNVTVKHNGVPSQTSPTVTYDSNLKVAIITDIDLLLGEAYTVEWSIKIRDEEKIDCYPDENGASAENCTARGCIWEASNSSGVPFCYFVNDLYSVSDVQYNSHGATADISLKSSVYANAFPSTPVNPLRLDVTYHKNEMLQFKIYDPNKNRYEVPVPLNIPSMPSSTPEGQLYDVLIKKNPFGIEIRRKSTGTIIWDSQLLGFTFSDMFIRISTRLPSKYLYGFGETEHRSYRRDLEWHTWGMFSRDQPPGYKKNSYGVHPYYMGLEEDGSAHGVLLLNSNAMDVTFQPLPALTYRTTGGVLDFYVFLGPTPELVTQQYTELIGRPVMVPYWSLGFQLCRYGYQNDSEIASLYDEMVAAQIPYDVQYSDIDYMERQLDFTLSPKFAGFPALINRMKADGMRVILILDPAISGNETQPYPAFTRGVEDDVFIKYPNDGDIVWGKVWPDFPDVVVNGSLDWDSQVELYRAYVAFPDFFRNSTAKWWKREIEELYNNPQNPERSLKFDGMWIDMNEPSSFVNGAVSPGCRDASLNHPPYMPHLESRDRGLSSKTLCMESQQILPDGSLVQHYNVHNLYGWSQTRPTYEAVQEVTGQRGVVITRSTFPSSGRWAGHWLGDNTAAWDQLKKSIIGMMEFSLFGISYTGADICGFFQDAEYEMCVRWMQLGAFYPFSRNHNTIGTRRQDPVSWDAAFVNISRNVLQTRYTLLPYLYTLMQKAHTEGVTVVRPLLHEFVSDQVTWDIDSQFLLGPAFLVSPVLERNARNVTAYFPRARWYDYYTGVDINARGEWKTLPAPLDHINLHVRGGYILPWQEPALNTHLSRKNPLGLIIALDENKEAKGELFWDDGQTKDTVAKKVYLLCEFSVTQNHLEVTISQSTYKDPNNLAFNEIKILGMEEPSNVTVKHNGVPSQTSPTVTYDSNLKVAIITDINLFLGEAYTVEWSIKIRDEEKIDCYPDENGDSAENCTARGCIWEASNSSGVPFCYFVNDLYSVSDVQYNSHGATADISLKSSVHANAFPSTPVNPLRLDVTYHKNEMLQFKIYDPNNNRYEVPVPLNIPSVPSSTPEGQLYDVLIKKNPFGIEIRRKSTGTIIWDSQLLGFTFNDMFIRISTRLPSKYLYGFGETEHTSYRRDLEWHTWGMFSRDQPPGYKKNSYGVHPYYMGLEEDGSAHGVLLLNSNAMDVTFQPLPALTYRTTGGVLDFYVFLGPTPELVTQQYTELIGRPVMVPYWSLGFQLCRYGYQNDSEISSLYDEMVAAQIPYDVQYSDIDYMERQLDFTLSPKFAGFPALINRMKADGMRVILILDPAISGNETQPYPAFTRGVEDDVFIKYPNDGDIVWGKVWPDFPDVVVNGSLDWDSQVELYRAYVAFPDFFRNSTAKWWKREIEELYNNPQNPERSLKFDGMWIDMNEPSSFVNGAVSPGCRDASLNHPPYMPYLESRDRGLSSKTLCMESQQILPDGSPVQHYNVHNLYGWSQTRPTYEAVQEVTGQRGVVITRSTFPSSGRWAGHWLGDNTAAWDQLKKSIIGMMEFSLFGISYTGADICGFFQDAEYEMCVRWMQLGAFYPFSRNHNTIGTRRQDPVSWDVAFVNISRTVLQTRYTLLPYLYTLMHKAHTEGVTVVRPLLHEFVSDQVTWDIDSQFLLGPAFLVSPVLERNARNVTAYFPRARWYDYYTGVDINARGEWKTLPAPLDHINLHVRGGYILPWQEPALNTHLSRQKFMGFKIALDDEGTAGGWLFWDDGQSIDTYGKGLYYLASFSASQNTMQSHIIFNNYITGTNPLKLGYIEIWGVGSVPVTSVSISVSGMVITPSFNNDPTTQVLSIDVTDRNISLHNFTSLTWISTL

Row | Compound | inhibition [1] [%] | inhibition [2] [%] | IC50 [3] [µM] | IC50 [4] [µM] | IC50 (Alpha-mannosidase) [µM] | further results
1 | C#CCn1c(/C=C2\OC(=O)c3c2cc(C)[nH]c3=O)ccc1CO | < 50 | < 50 | – | – | – | inhibition (Saccharomyces cerevisiae): < 50%
2 | CC(C)c1ccc(/C=C2\C(=O)Nc3cc(Cl)ccc32)cc1 | – | – | 15 | 65 | 28 | –
3 | O=C(N/N=C/c1ccc(Cl)cc1)c1ccc(-c2nc3ccccc3s2)cc1 | < 50 | – | 20.5 | – | 15 | –
4 | COc1ccc([C@@H]2N[C@@H](CO)[C@H](O)[C@H]2O)cc1O [L-RADICAMINE A] | – | – | 25.2 | 41 | 28 | IC50 (Maltase-glucoamylase): 6.7 µM
5 | Cc1cc2c(c(=O)[nH]1)C(=O)O/C2=C\c1ccc(CO)n1-c1ccc(O)cc1 | – | < 50 | 33.3 | 21.7 | – | –
6 | COc1cc(O)c2c(c1)C(=O)c1cc(C)cc(O)c1C2=O [PHYSCION] | – | < 50 | 26.4 | 32 | – | IC50 [5]: 5.32 µM
7 | O=C1Nc2cc(Cl)ccc2/C1=C/c1ccccc1[N+](=O)[O-] | – | – | 15 | 65 | 28 | –
8 | Cc1ccc(S(=O)(=O)Nc2ccc(C(=O)/C=C/c3ccc(O)c(O)c3)cc2)cc1 | – | – | 82.7 | 91 | 105 | –
9 | Cc1ccc(S(=O)(=O)Nc2cccc(C(=O)/C=C/c3ccc(O)c(O)c3)c2)cc1 | – | – | 82.7 | 91 | 105 | –
10 | C=CCn1c(/C=C2\OC(=O)c3c2cc(C)[nH]c3=O)ccc1CO | < 50 | < 50 | – | – | – | inhibition (Saccharomyces cerevisiae): < 50%
11 | OC[C@H]1NC[C@@H](O)[C@@H]1O | – | < 50 | 58 | – | – | IC50 [6]: 0.15 µM; IC50 [7]: 5.8 µM
12 | Cc1cc2c(c(=O)[nH]1)C(=O)O/C2=C\c1ccc(CO)n1Cc1ccccc1 | – | – | 20.8 | 51.1 | 92.3 | –
13 | Cc1cc2c(c(=O)[nH]1)C(=O)O/C2=C\c1ccc(CO)n1-c1ccccc1C | < 50 | < 50 | – | – | – | inhibition (Saccharomyces cerevisiae): < 50%
14 | Cc1cc2c(c(=O)[nH]1)C(=O)O/C2=C\c1ccc(CO)n1-c1ccc(Cl)cc1 | < 50 | < 50 | 21.9 | – | – | –
15 | OCc1ccc2n1C[C@@H](c1ccc(O)cc1)OC2 | – | – | 5.01 | 21 | 14 | –
16 | OC[C@@H]1N[C@@H](c2ccc(O)cc2)[C@H](O)[C@H]1O | – | – | 25.2 | 41 | 28 | IC50 (Maltase-glucoamylase): 9.3 µM
17 | O=c1c2cc(O)c(O)cc2oc2cc(O)cc(O)c12 | < 50 | < 50 | 62.3 | – | – | –
18 | Cc1ccc(S(=O)(=O)Nc2ccc(C(=O)/C=C/c3ccc(O)cc3)cc2)cc1 | – | – | 82.7 | 91 | 105 | –

Row | Compound | inhibition [1] [%] | inhibition [2] [%] | IC50 [3] [µM] | IC50 [4] [µM] | IC50 (Alpha-mannosidase) [µM] | further results
19 | Cc1cc2c(c(=O)[nH]1)C(=O)O/C2=C\c1ccc(CO)n1CCc1c[nH]c2ccccc12 | – | < 50 | 4.4 | 12.9 | – | –
20 | OC[C@@H]1[C@@H](O)[C@H](O)[C@H]2[C@H](O)[C@@H](O)CN21 [CASUARINE] | – | – | 41.1 | 82 | 51 | IC50 [8]: 0.7 µM; IC50 [9]: 1.2 µM
21 | C[C@H]1O[C@H](O[C@H]2[C@H](O)[C@@H](O)[C@@H](O[C@H]3[C@H](O)[C@@H](O)C(O)O[C@@H]3CO)O[C@@H]2CO)[C@H](O)[C@@H](O)[C@@H]1N[C@H]1C=C(CO)[C@@H](O)[C@H](O)[C@H]1O (stereo partly specified) [ACARBOSE] | – | – | 2.1 | – | – | Activity (Rattus norvegicus [10]): Active; Activity [11]: Non-Toxic; inhibition (Rattus norvegicus [12]): inactive
22 | C=CC(C)(C)c1c2c(c(O)c3c(=O)c4ccc(O)c(O)c4oc13)C=CC(C)(C)O2 [MACLURAXANTHONE] | < 50 | < 50 | 62.3 | – | – | –
23 | Cc1cc2c(c(=O)[nH]1)C(=O)O/C2=C\c1ccc(CO)n1-c1ccc(F)cc1 | < 50 | < 50 | 20.7 | – | – | –
24 | O=C(O)c1cc(O)c2c(c1)C(=O)c1cccc(O)c1C2=O [RHEIN] | – | < 50 | 26.4 | 32 | – | IC50 [5]: 5.68 µM
25 | CC(C)=CCc1cc(C(=O)/C=C/c2ccc(O)c(O)c2)c(O)cc1O [BROUSSOCHALCONE A] | < 50 | < 50 | 101 | – | – | –
26 | Cc1cc2c(c(=O)[nH]1)C(=O)O/C2=C\c1ccc(CO)n1-c1ccccc1 | – | – | 27.4 | 38.4 | 61.4 | –
27 | Cc1cc2c(c(=O)[nH]1)C(=O)O/C2=C\c1ccc(CO)n1CCc1ccccc1 | < 50 | < 50 | – | – | – | inhibition (Saccharomyces cerevisiae): < 50%
28 | O=C1Nc2cc(Cl)ccc2/C1=C/c1ccc(O)c(O)c1 | – | – | 15 | 65 | 28 | –
29 | Oc1cc(O)cc(/C=C/c2cc(O)c(O)c(O)c2)c1 | < 50 | < 50 | 31.1 | – | – | –
30 | O=c1c(-c2ccc(O)cc2)coc2cc(O)cc(O)c12 [GENISTEIN] | – | – | 81 | 54 | 49 | IC50 [13]: 7 µM
31 | O=C1c2cccc(O)c2C(=O)c2c(O)cc(CO)cc21 [ALOE-EMODIN] | – | < 50 | 26.4 | 32 | – | IC50 [5]: 4.56 µM
32 | C=CC(C)(C)c1c(O)cc2oc3c(CC=C(C)C)c(O)c(O)cc3c(=O)c2c1O [CUDRAXANTHONE L] | < 50 | < 50 | 62.3 | – | – | –
33 | CC(C)=CCc1cc(-c2oc3cc(O)c(CC=C(C)C)c(O)c3c(=O)c2O)cc(O)c1O [BROUSSONOL E] | – | < 50 | 85.9 | 89 | – | –
34 | Cc1cc(O)c2c(c1)C(=O)c1cc(O)cc(O)c1C2=O [EMODIN] | – | < 50 | 26.4 | 32 | – | IC50 [5]: 4.12 µM
35 | Cc1ccc(S(=O)(=O)Nc2cccc(C(=O)/C=C/c3ccc(O)cc3)c2)cc1 | – | – | 82.7 | 91 | 105 | –
